# Measurements taken from ChEMBL document CHEMBL5058577, “EUbOPEN Chemogenomics Library 2 (Multiplex)” (2022).
# Tested on: HEK-293T
# Assay: Multiplex assay against HEK293T
# Format: toxicity, cell-based
# Settings: human
# Outline: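 Live cells were stained at seeding with Hoechst33342, BioTracker Green Microtubule Cytoskeleton Dye, MitoTracker Red and Annexin V Alexa Fluor 680. Following compound addition, they were imaged on a CQ1 microscope at 37°C and 5% CO2 and gated by CellPathfinder machine learning into Hoechst high-intensity objects or normal cells, with normal cells split into healthy, pyknosed or fragmented nuclei and pyknosed cells into mitotic or apoptotic. Tubulin, mitochondrial-mass and membrane-permeability phenotypes are per cents of healthy-nucleus cells.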
# [1] = 12 h, 1 µM, compound concentration 1 uM, replicate 1
# [2] = 12 h, 1 µM, compound concentration 1 uM, replicate 2
# [3] = 12 h, 10 µM, compound concentration 10 uM, replicate 1
# [4] = 12 h, 10 µM, compound concentration 10 uM, replicate 2
# [5] = 24 h, 1 µM, compound concentration 1 uM, replicate 1
# [6] = 24 h, 1 µM, compound concentration 1 uM, replicate 2
# [7] = 24 h, 10 µM, compound concentration 10 uM, replicate 1
# [8] = 24 h, 10 µM, compound concentration 10 uM, replicate 2
# [9] = 48 h, 1 µM, compound concentration 1 uM, replicate 1
# [10] = 48 h, 1 µM, compound concentration 1 uM, replicate 2
# [11] = 48 h, 10 µM, compound concentration 10 uM, replicate 1
# [12] = 48 h, 10 µM, compound concentration 10 uM, replicate 2
structure (smiles),measurement,setting,value
CN(C)C(=O)Cn1cc(-c2ccc(-c3cncc4ccccc34)cc2)cn1,Population Apoptotic (%),[1],52%
same,Population Fragmented Nuclei (%),[1],5%
same,Population Healthy Nuclei (%),[1],81%
same,Population Hoechst High Intensity Objects (%),[1],7%
same,Population Membrane Permeable-Phenotype (%),[1],0%
same,Population Mitochondria Different-Phenotype (%),[1],50%
same,Population Mitotic Cells (%),[1],47%
same,Population Normal (%),[1],92%
same,Population Pyknosed Nuclei (%),[1],12%
same,Population Tubulin-Different-Phenotype (%),[1],35%
same,Total Cell Count,[1],411
same,Population Apoptotic (%),[2],40%
same,Population Fragmented Nuclei (%),[2],4%
same,Population Healthy Nuclei (%),[2],80%
same,Population Hoechst High Intensity Objects (%),[2],2%
same,Population Mitochondria Different-Phenotype (%),[2],58%
same,Population Mitotic Cells (%),[2],59%
same,Population Normal (%),[2],97%
same,Population Pyknosed Nuclei (%),[2],14%
same,Population Tubulin-Different-Phenotype (%),[2],23%
same,Total Cell Count,[2],337
same,Population Apoptotic (%),[3],48%
same,Population Fragmented Nuclei (%),[3],8%
same,Population Healthy Nuclei (%),[3],73%
same,Population Hoechst High Intensity Objects (%),[3],6%
same,Population Membrane Permeable-Phenotype (%),[3],0%
same,Population Mitochondria Different-Phenotype (%),[3],65%
same,Population Mitotic Cells (%),[3],51%
same,Population Normal (%),[3],93%
same,Population Pyknosed Nuclei (%),[3],17%
same,Population Tubulin-Different-Phenotype (%),[3],47%
same,Total Cell Count,[3],264
same,Population Apoptotic (%),[4],69%
same,Population Healthy Nuclei (%),[4],76%
same,Population Hoechst High Intensity Objects (%),[4],19%
same,Population Mitochondria Different-Phenotype (%),[4],69%
same,Population Mitotic Cells (%),[4],30%
same,Population Normal (%),[4],80%
same,Population Pyknosed Nuclei (%),[4],15%
same,Population Tubulin-Different-Phenotype (%),[4],43%
same,Total Cell Count,[4],321
same,Population Apoptotic (%),[5],47%
same,Population Fragmented Nuclei (%),[5],10%
same,Population Healthy Nuclei (%),[5],79%
same,Population Hoechst High Intensity Objects (%),[5],6%
same,Population Membrane Permeable-Phenotype (%),[5],0%
same,Population Mitochondria Different-Phenotype (%),[5],38%
same,Population Mitotic Cells (%),[5],52%
same,Population Normal (%),[5],93%
same,Population Pyknosed Nuclei (%),[5],10%
same,Population Tubulin-Different-Phenotype (%),[5],24%
same,Total Cell Count,[5],498
same,Population Apoptotic (%),[6],40%
same,Population Fragmented Nuclei (%),[6],6%
same,Population Healthy Nuclei (%),[6],82%
same,Population Hoechst High Intensity Objects (%),[6],7%
same,Population Mitochondria Different-Phenotype (%),[6],45%
same,Population Mitotic Cells (%),[6],60%
same,Population Normal (%),[6],92%
same,Population Tubulin-Different-Phenotype (%),[6],23%
same,Total Cell Count,[6],355
same,Population Apoptotic (%),[7],48%
same,Population Fragmented Nuclei (%),[7],9%
same,Population Healthy Nuclei (%),[7],75%
same,Population Hoechst High Intensity Objects (%),[7],6%
same,Population Membrane Permeable-Phenotype (%),[7],0%
same,Population Mitochondria Different-Phenotype (%),[7],65%
same,Population Mitotic Cells (%),[7],51%
same,Population Normal (%),[7],93%
same,Population Pyknosed Nuclei (%),[7],14%
same,Population Tubulin-Different-Phenotype (%),[7],44%
same,Total Cell Count,[7],283
same,Population Apoptotic (%),[8],45%
same,Population Fragmented Nuclei (%),[8],10%
same,Population Hoechst High Intensity Objects (%),[8],14%
same,Population Mitochondria Different-Phenotype (%),[8],53%
same,Population Mitotic Cells (%),[8],54%
same,Population Normal (%),[8],85%
same,Population Pyknosed Nuclei (%),[8],13%
same,Population Tubulin-Different-Phenotype (%),[8],30%
same,Total Cell Count,[8],362
same,Population Apoptotic (%),[9],35%
same,Population Fragmented Nuclei (%),[9],19%
same,Population Healthy Nuclei (%),[9],74%
same,Population Hoechst High Intensity Objects (%),[9],8%
same,Population Membrane Permeable-Phenotype (%),[9],1%
same,Population Mitochondria Different-Phenotype (%),[9],40%
same,Population Mitotic Cells (%),[9],64%
same,Population Normal (%),[9],91%
same,Population Pyknosed Nuclei (%),[9],6%
same,Population Tubulin-Different-Phenotype (%),[9],25%
same,Total Cell Count,[9],554
same,Population Apoptotic (%),[10],60%
same,Population Fragmented Nuclei (%),[10],11%
same,Population Healthy Nuclei (%),[10],82%
same,Population Hoechst High Intensity Objects (%),[10],5%
same,Population Membrane Permeable-Phenotype (%),[10],0%
same,Population Mitochondria Different-Phenotype (%),[10],32%
same,Population Mitotic Cells (%),[10],39%
same,Population Normal (%),[10],94%
same,Population Pyknosed Nuclei (%),[10],5%
same,Population Tubulin-Different-Phenotype (%),[10],17%
same,Total Cell Count,[10],430
same,Population Apoptotic (%),[11],66%
same,Population Fragmented Nuclei (%),[11],23%
same,Population Healthy Nuclei (%),[11],63%
same,Population Hoechst High Intensity Objects (%),[11],11%
same,Population Membrane Permeable-Phenotype (%),[11],0%
same,Population Mitochondria Different-Phenotype (%),[11],56%
same,Population Mitotic Cells (%),[11],33%
same,Population Normal (%),[11],88%
same,Population Pyknosed Nuclei (%),[11],12%
same,Population Tubulin-Different-Phenotype (%),[11],30%
same,Total Cell Count,[11],379
same,Population Apoptotic (%),[12],59%
same,Population Healthy Nuclei (%),[12],70%
same,Population Hoechst High Intensity Objects (%),[12],8%
same,Population Mitochondria Different-Phenotype (%),[12],43%
same,Population Mitotic Cells (%),[12],40%
same,Population Normal (%),[12],91%
same,Population Pyknosed Nuclei (%),[12],6%
same,Population Tubulin-Different-Phenotype (%),[12],23%
same,Total Cell Count,[12],429
